Test results from ChEMBL document CHEMBL3351863, “Optimization of 2-phenyl-pyrimidine-4-carboxamides towards potent, orally bioavailable and selective P2Y(12) antagonists for inhibition of platelet aggregation” (Bioorg Med Chem Lett, 2014).

Test system: Liver microsome
Experiment: Metabolic stability assay in human liver microsomes assessed as parent drug disappearance at 1 uM after 20 mins by HPLC and mass spectrometry method
Format: ADME
Details: not given; call rule not given here

SMILES | Stability
CCOC(=O)N1CCN(C(=O)[C@H](CCC(=O)O)NC(=O)c2cc(CN3CCCCC3)nc(-c3ccccc3)n2)CC1 | Stable
CCOC(=O)N1CCN(C(=O)[C@H](CCC(=O)O)NC(=O)c2cc(N3CCCCC3)nc(-c3ccccc3)n2)CC1 | Stable
CCOC(=O)N1CCN(C(=O)[C@H](CCC(=O)O)NC(=O)c2cc(NCCN3CCOCC3)nc(-c3ccccc3)n2)CC1 | Stable
CCOC(=O)N1CCN(C(=O)[C@H](CCC(=O)O)NC(=O)c2cc(NCCCO)nc(-c3ccccc3)n2)CC1 | Stable

Target: T1, Cytochrome P450 3A4 (Homo sapiens, UniProt P08684)
Experiment: Inhibition of CYP3A4 in human liver microsomes assessed as reduction in testosterone 6beta-hydroxylation
Format: ADME
Details: not given

T1 sequence (P08684 whole entry): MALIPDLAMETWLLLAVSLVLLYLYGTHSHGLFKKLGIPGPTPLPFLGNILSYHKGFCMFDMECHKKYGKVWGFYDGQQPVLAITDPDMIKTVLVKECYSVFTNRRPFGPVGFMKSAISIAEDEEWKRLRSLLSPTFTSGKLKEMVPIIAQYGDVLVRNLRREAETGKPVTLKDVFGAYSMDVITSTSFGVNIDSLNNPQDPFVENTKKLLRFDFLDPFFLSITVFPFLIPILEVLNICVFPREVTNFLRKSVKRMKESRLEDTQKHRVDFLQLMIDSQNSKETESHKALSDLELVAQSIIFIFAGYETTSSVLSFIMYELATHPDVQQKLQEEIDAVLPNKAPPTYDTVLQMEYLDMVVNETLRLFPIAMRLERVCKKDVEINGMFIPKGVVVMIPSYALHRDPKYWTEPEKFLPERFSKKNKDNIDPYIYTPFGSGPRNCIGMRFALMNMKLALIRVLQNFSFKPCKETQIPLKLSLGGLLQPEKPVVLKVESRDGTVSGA

SMILES | inhibition (INH)
CCOC(=O)N1CCN(C(=O)[C@H](CCC(=O)O)NC(=O)c2cc(CN3CCCCC3)nc(-c3ccccc3)n2)CC1 | Not Active
CCOC(=O)N1CCN(C(=O)[C@H](CCC(=O)O)NC(=O)c2cc(N3CCCCC3)nc(-c3ccccc3)n2)CC1 | Not Active
CCOC(=O)N1CCN(C(=O)[C@H](CCC(=O)O)NC(=O)c2cc(NCCN3CCOCC3)nc(-c3ccccc3)n2)CC1 | Not Active
CCOC(=O)N1CCN(C(=O)[C@H](CCC(=O)O)NC(=O)c2cc(NCCCO)nc(-c3ccccc3)n2)CC1 | Not Active

Target: T1, Cytochrome P450 3A4
Experiment: Inhibition of CYP3A4 in human liver microsomes assessed as reduction in midazolam 1'-hydroxylation
Format: ADME
Details: not given

SMILES | inhibition (INH)
CCOC(=O)N1CCN(C(=O)[C@H](CCC(=O)O)NC(=O)c2cc(CN3CCCCC3)nc(-c3ccccc3)n2)CC1 | Not Active
CCOC(=O)N1CCN(C(=O)[C@H](CCC(=O)O)NC(=O)c2cc(N3CCCCC3)nc(-c3ccccc3)n2)CC1 | Not Active
CCOC(=O)N1CCN(C(=O)[C@H](CCC(=O)O)NC(=O)c2cc(NCCN3CCOCC3)nc(-c3ccccc3)n2)CC1 | Not Active
CCOC(=O)N1CCN(C(=O)[C@H](CCC(=O)O)NC(=O)c2cc(NCCCO)nc(-c3ccccc3)n2)CC1 | Not Active

Test system: Platelet
Experiment: Inhibition of ADP-induced platelet aggregation in human platelet rich plasma assessed as remaining activity at 500 nM by in-vitro light transmission aggregometry assay
Format: functional
Details: not given
Procedure, shortened: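 Light transmission aggregometry in human platelet-rich plasma; compound incubated, aggregation triggered with 3 µM ADP; remaining activity (RA) recorded at a single compound level (1000, 500 or 100 nM).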

SMILES | Activity [%]
CCOC(=O)N1CCN(C(=O)[C@H](CCC(=O)O)NC(=O)c2cc(N3CCCCC3)nc(-c3ccccc3)n2)CC1 | 30
CCOC(=O)N1CCN(C(=O)[C@H](CCC(=O)O)NC(=O)c2cc(NCCN3CCOCC3)nc(-c3ccccc3)n2)CC1 | 30
CCOC(=O)N1CCN(C(=O)[C@H](CCC(=O)O)NC(=O)c2cc(NCCCO)nc(-c3ccccc3)n2)CC1 | 30

Target: P2Y purinoceptor 12 (Homo sapiens, UniProt Q9H244)
Experiment: Displacement of [3H]-2-methyl-thio-adenosine 5'-diphosphate from human recombinant P2Y12 expressed in CHO cell membranes by scintillation counting method
Details: not given
Procedure, shortened: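 CHO cells expressing recombinant P2Y₁₂ receptors, incubated with tritium-labeled 2-methyl-thio-adenosine 5'-diphosphate plus test compound; IC₅₀ from displacement curves, each point in triplicate; reference compound run with every compound set, and set re-analyzed if its IC₅₀ fell outside pre-set 95% confidence interval.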

P2Y purinoceptor 12, sequence (Q9H244 whole entry): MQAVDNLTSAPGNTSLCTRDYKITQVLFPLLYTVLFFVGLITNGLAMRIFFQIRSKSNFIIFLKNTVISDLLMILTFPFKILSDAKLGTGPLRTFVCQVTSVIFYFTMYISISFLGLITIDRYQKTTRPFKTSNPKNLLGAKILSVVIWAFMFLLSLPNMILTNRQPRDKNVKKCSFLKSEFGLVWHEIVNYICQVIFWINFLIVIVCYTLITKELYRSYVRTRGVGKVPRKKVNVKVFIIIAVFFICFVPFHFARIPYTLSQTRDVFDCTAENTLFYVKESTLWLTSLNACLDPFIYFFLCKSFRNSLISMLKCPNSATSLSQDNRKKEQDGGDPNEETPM

SMILES | IC50 [µM]
CCOC(=O)N1CCN(C(=O)[C@H](CCC(=O)O)NC(=O)c2cc(CN3CCCCC3)nc(-c3ccccc3)n2)CC1 | 0.533
CCOC(=O)N1CCN(C(=O)[C@H](CCC(=O)O)NC(=O)c2cc(N3CCCCC3)nc(-c3ccccc3)n2)CC1 | 0.201
CCOC(=O)N1CCN(C(=O)[C@H](CCC(=O)O)NC(=O)c2cc(NCCN3CCOCC3)nc(-c3ccccc3)n2)CC1 | 0.257
CCOC(=O)N1CCN(C(=O)[C@H](CCC(=O)O)NC(=O)c2cc(NCCCO)nc(-c3ccccc3)n2)CC1 | 0.279

Target: Cytochrome P450 2C9 (Homo sapiens, UniProt P11712)
Experiment: Inhibition of CYP2C9 in human liver microsomes assessed as reduction in diclofenac 4'-hydroxylation
Format: ADME
Details: not given

Cytochrome P450 2C9, sequence (P11712 whole entry): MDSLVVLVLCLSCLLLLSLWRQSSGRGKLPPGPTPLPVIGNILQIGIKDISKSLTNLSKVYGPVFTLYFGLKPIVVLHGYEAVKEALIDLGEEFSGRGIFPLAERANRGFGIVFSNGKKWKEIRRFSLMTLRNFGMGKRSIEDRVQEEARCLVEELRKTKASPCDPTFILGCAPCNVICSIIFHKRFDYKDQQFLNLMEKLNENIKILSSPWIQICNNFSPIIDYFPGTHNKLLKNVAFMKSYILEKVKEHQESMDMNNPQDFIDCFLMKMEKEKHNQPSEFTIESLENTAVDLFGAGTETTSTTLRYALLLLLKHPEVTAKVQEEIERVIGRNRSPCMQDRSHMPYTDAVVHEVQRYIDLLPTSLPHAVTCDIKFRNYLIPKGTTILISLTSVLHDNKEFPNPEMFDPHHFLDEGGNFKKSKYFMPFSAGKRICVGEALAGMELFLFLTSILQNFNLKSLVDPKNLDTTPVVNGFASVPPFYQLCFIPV

SMILES | inhibition (INH)
CCOC(=O)N1CCN(C(=O)[C@H](CCC(=O)O)NC(=O)c2cc(CN3CCCCC3)nc(-c3ccccc3)n2)CC1 | Not Active
CCOC(=O)N1CCN(C(=O)[C@H](CCC(=O)O)NC(=O)c2cc(N3CCCCC3)nc(-c3ccccc3)n2)CC1 | Not Active
CCOC(=O)N1CCN(C(=O)[C@H](CCC(=O)O)NC(=O)c2cc(NCCN3CCOCC3)nc(-c3ccccc3)n2)CC1 | Not Active
CCOC(=O)N1CCN(C(=O)[C@H](CCC(=O)O)NC(=O)c2cc(NCCCO)nc(-c3ccccc3)n2)CC1 | Not Active

Test system: not listed separately
Experiment: Solubility in neutral pH
Format: physicochemical
Details: not given

SMILES | solubility
CCOC(=O)N1CCN(C(=O)[C@H](CCC(=O)O)NC(=O)c2cc(CN3CCCCC3)nc(-c3ccccc3)n2)CC1 | soluble
CCOC(=O)N1CCN(C(=O)[C@H](CCC(=O)O)NC(=O)c2cc(N3CCCCC3)nc(-c3ccccc3)n2)CC1 | soluble
CCOC(=O)N1CCN(C(=O)[C@H](CCC(=O)O)NC(=O)c2cc(NCCN3CCOCC3)nc(-c3ccccc3)n2)CC1 | soluble
CCOC(=O)N1CCN(C(=O)[C@H](CCC(=O)O)NC(=O)c2cc(NCCCO)nc(-c3ccccc3)n2)CC1 | soluble

Target: Voltage-gated inwardly rectifying potassium channel KCNH2 (Homo sapiens, UniProt Q12809)
Experiment: Inhibition of human ERG expressed in HEK cells by patch-clamp assay
Format: cell-based
Details: hek293

Voltage-gated inwardly rectifying potassium channel KCNH2, sequence (Q12809 whole entry): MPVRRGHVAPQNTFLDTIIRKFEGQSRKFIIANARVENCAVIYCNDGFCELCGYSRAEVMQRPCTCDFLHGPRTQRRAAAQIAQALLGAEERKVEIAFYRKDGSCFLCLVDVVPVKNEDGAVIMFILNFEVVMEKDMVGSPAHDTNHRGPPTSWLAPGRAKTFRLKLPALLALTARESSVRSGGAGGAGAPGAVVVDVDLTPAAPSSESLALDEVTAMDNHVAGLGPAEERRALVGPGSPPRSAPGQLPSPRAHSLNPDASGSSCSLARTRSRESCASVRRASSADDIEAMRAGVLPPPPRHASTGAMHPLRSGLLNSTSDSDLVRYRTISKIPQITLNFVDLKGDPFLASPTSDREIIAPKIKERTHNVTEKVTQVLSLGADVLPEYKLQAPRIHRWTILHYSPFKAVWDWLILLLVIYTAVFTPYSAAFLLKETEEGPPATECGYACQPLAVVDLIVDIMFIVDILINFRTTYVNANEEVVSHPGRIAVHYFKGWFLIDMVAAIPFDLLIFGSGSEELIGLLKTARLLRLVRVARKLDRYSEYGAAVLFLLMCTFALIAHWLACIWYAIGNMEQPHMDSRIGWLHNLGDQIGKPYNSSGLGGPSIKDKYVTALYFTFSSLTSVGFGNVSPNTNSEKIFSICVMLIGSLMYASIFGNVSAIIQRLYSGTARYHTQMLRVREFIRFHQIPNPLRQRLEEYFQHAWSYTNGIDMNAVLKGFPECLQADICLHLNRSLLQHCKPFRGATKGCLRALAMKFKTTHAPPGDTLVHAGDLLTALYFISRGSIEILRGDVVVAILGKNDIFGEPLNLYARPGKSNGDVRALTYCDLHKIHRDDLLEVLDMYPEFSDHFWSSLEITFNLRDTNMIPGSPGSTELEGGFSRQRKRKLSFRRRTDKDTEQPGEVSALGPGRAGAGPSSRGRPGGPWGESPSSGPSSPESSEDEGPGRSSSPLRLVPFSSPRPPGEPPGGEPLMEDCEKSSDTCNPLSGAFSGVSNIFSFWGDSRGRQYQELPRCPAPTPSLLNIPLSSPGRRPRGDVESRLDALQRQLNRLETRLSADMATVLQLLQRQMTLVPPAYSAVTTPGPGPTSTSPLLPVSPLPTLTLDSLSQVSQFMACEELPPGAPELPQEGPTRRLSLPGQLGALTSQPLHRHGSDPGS

SMILES | inhibition (INH)
CCOC(=O)N1CCN(C(=O)[C@H](CCC(=O)O)NC(=O)c2cc(CN3CCCCC3)nc(-c3ccccc3)n2)CC1 | Not Active
CCOC(=O)N1CCN(C(=O)[C@H](CCC(=O)O)NC(=O)c2cc(N3CCCCC3)nc(-c3ccccc3)n2)CC1 | Not Active
CCOC(=O)N1CCN(C(=O)[C@H](CCC(=O)O)NC(=O)c2cc(NCCN3CCOCC3)nc(-c3ccccc3)n2)CC1 | Not Active
CCOC(=O)N1CCN(C(=O)[C@H](CCC(=O)O)NC(=O)c2cc(NCCCO)nc(-c3ccccc3)n2)CC1 | Not Active

Test system: not listed separately
Experiment: Solubility in basic pH
Format: physicochemical
Details: not given

SMILES | solubility
CCOC(=O)N1CCN(C(=O)[C@H](CCC(=O)O)NC(=O)c2cc(CN3CCCCC3)nc(-c3ccccc3)n2)CC1 | soluble
CCOC(=O)N1CCN(C(=O)[C@H](CCC(=O)O)NC(=O)c2cc(N3CCCCC3)nc(-c3ccccc3)n2)CC1 | soluble
CCOC(=O)N1CCN(C(=O)[C@H](CCC(=O)O)NC(=O)c2cc(NCCN3CCOCC3)nc(-c3ccccc3)n2)CC1 | soluble
CCOC(=O)N1CCN(C(=O)[C@H](CCC(=O)O)NC(=O)c2cc(NCCCO)nc(-c3ccccc3)n2)CC1 | soluble

Target: Cytochrome P450 2D6 (Homo sapiens, UniProt P10635)
Experiment: Inhibition of CYP2D6 in human liver microsomes assessed as reduction in dextromethorphan-O demethylation
Format: ADME
Details: not given

Cytochrome P450 2D6, sequence (P10635 whole entry): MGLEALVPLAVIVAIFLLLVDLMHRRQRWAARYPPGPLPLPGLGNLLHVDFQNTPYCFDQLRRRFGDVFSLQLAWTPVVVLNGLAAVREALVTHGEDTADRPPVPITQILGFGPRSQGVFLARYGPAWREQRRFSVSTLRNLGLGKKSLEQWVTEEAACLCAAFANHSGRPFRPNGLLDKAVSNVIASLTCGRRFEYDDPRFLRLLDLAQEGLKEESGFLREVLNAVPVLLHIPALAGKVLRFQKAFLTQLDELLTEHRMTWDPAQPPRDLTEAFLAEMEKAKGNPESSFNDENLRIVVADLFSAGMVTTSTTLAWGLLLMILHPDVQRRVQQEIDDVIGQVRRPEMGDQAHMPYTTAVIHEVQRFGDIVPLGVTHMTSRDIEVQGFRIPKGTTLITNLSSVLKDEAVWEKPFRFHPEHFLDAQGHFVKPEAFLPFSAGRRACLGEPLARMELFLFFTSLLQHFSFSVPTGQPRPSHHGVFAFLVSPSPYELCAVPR

SMILES | inhibition (INH)
CCOC(=O)N1CCN(C(=O)[C@H](CCC(=O)O)NC(=O)c2cc(CN3CCCCC3)nc(-c3ccccc3)n2)CC1 | Not Active
CCOC(=O)N1CCN(C(=O)[C@H](CCC(=O)O)NC(=O)c2cc(N3CCCCC3)nc(-c3ccccc3)n2)CC1 | Not Active
CCOC(=O)N1CCN(C(=O)[C@H](CCC(=O)O)NC(=O)c2cc(NCCN3CCOCC3)nc(-c3ccccc3)n2)CC1 | Not Active
CCOC(=O)N1CCN(C(=O)[C@H](CCC(=O)O)NC(=O)c2cc(NCCCO)nc(-c3ccccc3)n2)CC1 | Not Active

Test system: Liver microsome
Experiment: Metabolic stability assay in rat liver microsomes assessed as parent drug disappearance at 1 uM after 20 mins by HPLC and mass spectrometry method
Format: ADME
Details: not given

SMILES | Stability
CCOC(=O)N1CCN(C(=O)[C@H](CCC(=O)O)NC(=O)c2cc(CN3CCCCC3)nc(-c3ccccc3)n2)CC1 | Stable
CCOC(=O)N1CCN(C(=O)[C@H](CCC(=O)O)NC(=O)c2cc(N3CCCCC3)nc(-c3ccccc3)n2)CC1 | Stable
CCOC(=O)N1CCN(C(=O)[C@H](CCC(=O)O)NC(=O)c2cc(NCCN3CCOCC3)nc(-c3ccccc3)n2)CC1 | Stable
CCOC(=O)N1CCN(C(=O)[C@H](CCC(=O)O)NC(=O)c2cc(NCCCO)nc(-c3ccccc3)n2)CC1 | Stable
